# ChEMBL document CHEMBL5303300, “EUbOPEN Chemogenomics Library - Multiplex” (2023)
# Several values for one entry are separate records, joined by “and”; a condition that tells them apart may be missing. Equal values may be shown once.
# System: Fibroblast
# Assay: Multiplex assay against human fibroblast
# Assay type: toxicity, cell-based
# Settings: number of replicates 2
# In short: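 At seeding, live cells were stained with Hoechst33342, BioTracker Green Microtubule Cytoskeleton Dye, MitoTracker Red and Annexin V Alexa Fluor 680. After compound addition they were imaged on a CQ1 microscope at 37°C and 5% CO2, and CellPathfinder machine-learning gating sorted them into Hoechst high-intensity objects or normal cells, with normal cells further split into healthy, pyknosed or fragmented nuclei and pyknosed cells into mitotic or apoptotic. Tubulin, mitochondrial-mass and membrane-permeability phenotypes are given as per cents of cells with healthy nuclei.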
# [1] = 12 h, 1 µM, compound concentration 1 uM
# [2] = 12 h, 10 µM, compound concentration 10 uM
# [3] = 24 h, 1 µM, compound concentration 1 uM
# [4] = 24 h, 10 µM, compound concentration 10 uM
# [5] = 48 h, 1 µM, compound concentration 1 uM
# [6] = 48 h, 10 µM, compound concentration 10 uM
smiles,measurement,setting,value
COc1cc(C(=O)NC2CCN(C)CC2)ccc1Nc1ncc(C(F)(F)F)c(NCc2ccc(C)cc2N(C)S(C)(=O)=O)n1.O=CO.O=CO,Population Apoptotic (%),[1],44% and 53%
same,Population Fragmented Nuclei (%),[1],24% and 14%
same,Population Healthy Nuclei (%),[1],64% and 61%
same,Population Hoechst High Intensity Objects (%),[1],1% and 0%
same,Population Membrane Permeable-Phenotype (%),[1],8% and 11%
same,Population Mitochondria Different-Phenotype (%),[1],3% and 4%
same,Population Mitotic Cells (%),[1],55% and 46%
same,Population Normal (%),[1],98% and 100%
same,Population Pyknosed Nuclei (%),[1],10% and 24%
same,Population Tubulin-Different-Phenotype (%),[1],64% and 46%
same,Total Cell Count,[1],277 and 215
same,Population Apoptotic (%),[2],63% and 46%
same,Population Fragmented Nuclei (%),[2],6% and 16%
same,Population Healthy Nuclei (%),[2],27% and 55%
same,Population Hoechst High Intensity Objects (%),[2],0%
same,Population Membrane Permeable-Phenotype (%),[2],6% and 8%
same,Population Mitochondria Different-Phenotype (%),[2],15%
same,Population Mitotic Cells (%),[2],36% and 53%
same,Population Normal (%),[2],100% and 99%
same,Population Pyknosed Nuclei (%),[2],66% and 27%
same,Population Tubulin-Different-Phenotype (%),[2],67% and 69%
same,Total Cell Count,[2],168 and 259
same,Population Apoptotic (%),[3],63% and 64%
same,Population Fragmented Nuclei (%),[3],21% and 17%
same,Population Healthy Nuclei (%),[3],70% and 66%
same,Population Hoechst High Intensity Objects (%),[3],1% and 0%
same,Population Membrane Permeable-Phenotype (%),[3],4% and 6%
same,Population Mitochondria Different-Phenotype (%),[3],9% and 6%
same,Population Mitotic Cells (%),[3],36% and 35%
same,Population Normal (%),[3],98% and 100%
same,Population Pyknosed Nuclei (%),[3],8% and 16%
same,Population Tubulin-Different-Phenotype (%),[3],53% and 38%
same,Total Cell Count,[3],268 and 243
same,Population Apoptotic (%),[4],94% and 92%
same,Population Fragmented Nuclei (%),[4],5% and 12%
same,Population Healthy Nuclei (%),[4],9% and 16%
same,Population Hoechst High Intensity Objects (%),[4],0% and 1%
same,Population Mitochondria Different-Phenotype (%),[4],23% and 62%
same,Population Mitotic Cells (%),[4],5% and 7%
same,Population Normal (%),[4],99% and 98%
same,Population Pyknosed Nuclei (%),[4],85% and 70%
same,Population Tubulin-Different-Phenotype (%),[4],84% and 77%
same,Total Cell Count,[4],135 and 166
same,Population Apoptotic (%),[5],94% and 90%
same,Population Fragmented Nuclei (%),[5],27% and 25%
same,Population Healthy Nuclei (%),[5],66% and 65%
same,Population Hoechst High Intensity Objects (%),[5],0%
same,Population Membrane Permeable-Phenotype (%),[5],6% and 5%
same,Population Mitochondria Different-Phenotype (%),[5],5% and 2%
same,Population Mitotic Cells (%),[5],5% and 9%
same,Population Normal (%),[5],99%
same,Population Pyknosed Nuclei (%),[5],6% and 8%
same,Population Tubulin-Different-Phenotype (%),[5],43% and 20%
same,Total Cell Count,[5],267 and 253
same,Population Apoptotic (%),[6],97% and 96%
same,Population Fragmented Nuclei (%),[6],27% and 31%
same,Population Healthy Nuclei (%),[6],16% and 15%
same,Population Hoechst High Intensity Objects (%),[6],0%
same,Population Membrane Permeable-Phenotype (%),[6],31% and 30%
same,Population Mitochondria Different-Phenotype (%),[6],9% and 26%
same,Population Mitotic Cells (%),[6],2% and 3%
same,Population Normal (%),[6],100%
same,Population Pyknosed Nuclei (%),[6],56% and 53%
same,Population Tubulin-Different-Phenotype (%),[6],81% and 78%
same,Total Cell Count,[6],132 and 153
CCNc1ccc(-c2nn(-c3ccccc3C)c3c2C(C)Cc2nc(NC(=O)OC)sc2-3)cn1.O=C(O)C(F)(F)F (stereo unspecified),Population Apoptotic (%),[1],34% and 35%
same,Population Fragmented Nuclei (%),[1],22% and 27%
same,Population Healthy Nuclei (%),[1],60% and 57%
same,Population Hoechst High Intensity Objects (%),[1],0%
same,Population Membrane Permeable-Phenotype (%),[1],5% and 3%
same,Population Mitochondria Different-Phenotype (%),[1],0% and 3%
same,Population Mitotic Cells (%),[1],65%
same,Population Normal (%),[1],100%
same,Population Pyknosed Nuclei (%),[1],17% and 14%
same,Population Tubulin-Different-Phenotype (%),[1],35% and 27%
same,Total Cell Count,[1],255 and 278
same,Population Apoptotic (%),[2],43% and 57%
same,Population Fragmented Nuclei (%),[2],15% and 26%
same,Population Healthy Nuclei (%),[2],66% and 61%
same,Population Hoechst High Intensity Objects (%),[2],0% and 1%
same,Population Membrane Permeable-Phenotype (%),[2],17% and 10%
same,Population Mitochondria Different-Phenotype (%),[2],6% and 12%
same,Population Mitotic Cells (%),[2],56% and 42%
same,Population Normal (%),[2],100% and 98%
same,Population Pyknosed Nuclei (%),[2],18% and 12%
same,Population Tubulin-Different-Phenotype (%),[2],87% and 86%
same,Total Cell Count,[2],216 and 211
same,Population Apoptotic (%),[3],40% and 46%
same,Population Fragmented Nuclei (%),[3],20% and 17%
same,Population Healthy Nuclei (%),[3],64% and 70%
same,Population Hoechst High Intensity Objects (%),[3],0%
same,Population Membrane Permeable-Phenotype (%),[3],4% and 3%
same,Population Mitochondria Different-Phenotype (%),[3],2% and 4%
same,Population Mitotic Cells (%),[3],60% and 53%
same,Population Normal (%),[3],100% and 99%
same,Population Pyknosed Nuclei (%),[3],15% and 12%
same,Population Tubulin-Different-Phenotype (%),[3],35% and 28%
same,Total Cell Count,[3],225 and 233
same,Population Apoptotic (%),[4],62% and 68%
same,Population Fragmented Nuclei (%),[4],21% and 27%
same,Population Healthy Nuclei (%),[4],62% and 65%
same,Population Hoechst High Intensity Objects (%),[4],0%
same,Population Membrane Permeable-Phenotype (%),[4],9% and 8%
same,Population Mitochondria Different-Phenotype (%),[4],12%
same,Population Mitotic Cells (%),[4],37% and 31%
same,Population Normal (%),[4],99% and 100%
same,Population Pyknosed Nuclei (%),[4],16% and 7%
same,Population Tubulin-Different-Phenotype (%),[4],88%
same,Total Cell Count,[4],195 and 209
same,Population Apoptotic (%),[5],58% and 20%
same,Population Fragmented Nuclei (%),[5],13% and 15%
same,Population Healthy Nuclei (%),[5],77% and 78%
same,Population Hoechst High Intensity Objects (%),[5],0%
same,Population Membrane Permeable-Phenotype (%),[5],5% and 2%
same,Population Mitochondria Different-Phenotype (%),[5],2% and 0%
same,Population Mitotic Cells (%),[5],41% and 80%
same,Population Normal (%),[5],100% and 99%
same,Population Pyknosed Nuclei (%),[5],8% and 6%
same,Population Tubulin-Different-Phenotype (%),[5],26% and 18%
same,Total Cell Count,[5],208 and 225
same,Population Apoptotic (%),[6],84% and 76%
same,Population Fragmented Nuclei (%),[6],15% and 19%
same,Population Healthy Nuclei (%),[6],65% and 64%
same,Population Hoechst High Intensity Objects (%),[6],0%
same,Population Membrane Permeable-Phenotype (%),[6],5% and 3%
same,Population Mitochondria Different-Phenotype (%),[6],19% and 22%
same,Population Mitotic Cells (%),[6],15% and 24%
same,Population Normal (%),[6],100%
same,Population Pyknosed Nuclei (%),[6],18% and 15%
same,Population Tubulin-Different-Phenotype (%),[6],87% and 90%
same,Total Cell Count,[6],169 and 157
Cc1cc(C2CCCNC2)ccc1Nc1ncc(Br)c(NCc2cccc3c2C(C)(C)C(=O)N3)n1 (stereo unspecified),Population Apoptotic (%),[1],58% and 42%
same,Population Fragmented Nuclei (%),[1],10%
same,Population Healthy Nuclei (%),[1],61% and 64%
same,Population Hoechst High Intensity Objects (%),[1],0%
same,Population Membrane Permeable-Phenotype (%),[1],13% and 5%
same,Population Mitochondria Different-Phenotype (%),[1],5% and 3%
same,Population Mitotic Cells (%),[1],42% and 57%
same,Population Normal (%),[1],99% and 100%
same,Population Pyknosed Nuclei (%),[1],27% and 25%
same,Population Tubulin-Different-Phenotype (%),[1],50% and 49%
same,Total Cell Count,[1],184 and 193
same,Population Apoptotic (%),[2],40% and 38%
same,Population Fragmented Nuclei (%),[2],29% and 27%
same,Population Healthy Nuclei (%),[2],59% and 56%
same,Population Hoechst High Intensity Objects (%),[2],1% and 0%
same,Population Membrane Permeable-Phenotype (%),[2],9% and 11%
same,Population Mitochondria Different-Phenotype (%),[2],2% and 5%
same,Population Mitotic Cells (%),[2],60% and 61%
same,Population Normal (%),[2],98% and 99%
same,Population Pyknosed Nuclei (%),[2],10% and 15%
same,Population Tubulin-Different-Phenotype (%),[2],82% and 69%
same,Total Cell Count,[2],382 and 328
same,Population Apoptotic (%),[3],57% and 62%
same,Population Fragmented Nuclei (%),[3],8% and 14%
same,Population Healthy Nuclei (%),[3],71% and 60%
same,Population Hoechst High Intensity Objects (%),[3],0%
same,Population Membrane Permeable-Phenotype (%),[3],3% and 7%
same,Population Mitochondria Different-Phenotype (%),[3],6% and 12%
same,Population Mitotic Cells (%),[3],42% and 38%
same,Population Normal (%),[3],100% and 99%
same,Population Pyknosed Nuclei (%),[3],20% and 25%
same,Population Tubulin-Different-Phenotype (%),[3],43% and 46%
same,Total Cell Count,[3],198 and 199
same,Population Apoptotic (%),[4],65% and 74%
same,Population Fragmented Nuclei (%),[4],17% and 10%
same,Population Healthy Nuclei (%),[4],59% and 62%
same,Population Hoechst High Intensity Objects (%),[4],1% and 0%
same,Population Membrane Permeable-Phenotype (%),[4],7% and 2%
same,Population Mitochondria Different-Phenotype (%),[4],21% and 31%
same,Population Mitotic Cells (%),[4],34% and 25%
same,Population Normal (%),[4],98% and 99%
same,Population Pyknosed Nuclei (%),[4],22% and 27%
same,Population Tubulin-Different-Phenotype (%),[4],86% and 79%
same,Total Cell Count,[4],279 and 234
same,Population Apoptotic (%),[5],70% and 65%
same,Population Fragmented Nuclei (%),[5],11% and 16%
same,Population Healthy Nuclei (%),[5],73% and 63%
same,Population Hoechst High Intensity Objects (%),[5],0%
same,Population Membrane Permeable-Phenotype (%),[5],3%
same,Population Mitochondria Different-Phenotype (%),[5],3% and 9%
same,Population Mitotic Cells (%),[5],29% and 34%
same,Population Normal (%),[5],100%
same,Population Pyknosed Nuclei (%),[5],15% and 20%
same,Population Tubulin-Different-Phenotype (%),[5],39% and 30%
same,Total Cell Count,[5],180 and 175
same,Population Apoptotic (%),[6],93% and 96%
same,Population Fragmented Nuclei (%),[6],11% and 16%
same,Population Healthy Nuclei (%),[6],40% and 48%
same,Population Hoechst High Intensity Objects (%),[6],6% and 2%
same,Population Mitochondria Different-Phenotype (%),[6],53% and 52%
same,Population Mitotic Cells (%),[6],6% and 3%
same,Population Normal (%),[6],93% and 97%
same,Population Pyknosed Nuclei (%),[6],48% and 34%
same,Population Tubulin-Different-Phenotype (%),[6],83% and 78%
same,Total Cell Count,[6],164 and 169
